# Screening data (PubChem BioAssay)
# DNMT1 block – inhibitors of human DNMT1 | DNMT1 molecular beacon, Hinp1I cleavage, fluorescence | 360,000 compounds, 0.83% hits | inhibition (reported as % activation of signal), % at 10 µM; in the data active means inhibition above about 50%
# Scp1 inh – blocks human Scp-1 phosphatase activity; Recombinant Scp1, phosphopeptide, malachite green phosphate absorbance; inhibition, % at 20 µM; 340,000 compounds, 0.88% hits; AID 493091;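 active means inhibition above about 50% at 20 µM, limit read from the data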
#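 Material: truncated SCP-1 phosphatase (76-261aa) / Buffer or medium: 50 mM Tris acetate pH 5.5, 0.005% Tween-20, 10 mM MgCl2 / Compound dosing: one concentration, 20 µM, with 1.0% DMSO / Incubation: 45 min room-temperature reaction, 5 min colour, 30 min stabiliser / Detection: colorimetric free-phosphate detection, absorbance 630 nm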
# UBC9 SUMO inh – inhibitors of human SUMOylation (UBC9). HTRF SUMOylation assay, SAE1/SAE2 + UBC9, in vitro. P63279. 290,000 compounds, 0.36% hits. inhibition, % at 35 µM; in the data active means inhibition above about 50%, passing the limit was not always enough
# SUMO1 PPI mod – SUMO1-SIM interaction modulation | P63165 | SUMO1 binding to a labelled peptide, TR-FRET, 1 h | inhibition, % at 20 µM | 360,000 compounds, 0.33% hits | AID 602429; in the data active means inhibition above about 37%
# STEP inh – inhibitors of human striatal-enriched phosphatase STEP. P54829. recombinant STEP, OMFP fluorogenic substrate, fluorescence. inhibition, % at 20 µM. 360,000 compounds, 0.25% hits. AID 588621;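 active means inhibition at 20 µM, scaled per plate between control wells, above about 37%, limit read from the data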
#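 Measure: Control-normalized % inhibition with plate pattern correction | Test system: STEP phosphatase, cell-free reaction | Medium: pH 6.0 Bis-Tris with DTT and Tween 20 | Technique: Fluorescence, 480/540 nm | Times: Reaction 20 min, ambient temperature | Doses: Single compound dose of 20 µM, 1% DMSO final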
# LMPTP inh – blocks human LMPTP phosphatase; P24666; recombinant LMPTP-A, OMFP fluorogenic substrate, fluorescence intensity; inhibition, % at 20 µM; 360,000 compounds, 0.22% hits;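 active means compounds that cut the enzyme signal by at least half of the control window in the single-dose screen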
#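 Assay system: LMPTP-A phosphatase enzyme | Input: 0.625 nM enzyme | Also added: Fluorogenic phosphatase substrate OMFP at 400 µM final | Compound dosing: One test concentration per compound, 20 µM, with 3% DMSO overall | Schedule: 50 min enzyme reaction at room temperature, protected from light | Signal: Fluorescence intensity | Benchmarks: no-enzyme and uninhibited controls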
# Hits are given with their value; – = inactive; ? = inconclusive; · = not tested or not shown. Sampled rows, rich in hits. Any-hit rate of the full collection: about 1.9%.
SMILES,DNMT1 block,Scp1 inh,UBC9 SUMO inh,SUMO1 PPI mod,STEP inh,LMPTP inh
O=S(=O)(c1cccc2ccccc12)N1CCSC1,–,–,–,–,–,–
Cc1c(-c2ccc(Br)cc2)nc2ccccn12,–,–,–,–,–,–
COc1ccc(/C=C/c2nnc(NC(=O)CSc3ccc(C)cc3)s2)cc1,–,–,50.1,–,–,–
Cc1cc(C(=O)Nc2cccc(O)c2)c(C)o1,–,–,–,37.5,–,–
Cc1cccc(-c2cc3c(N=O)c4ccccc4c-3n[nH]2)c1,–,–,–,–,–,–
Fc1ccc(-c2ccnc3nc(N4CCOCC4)nn23)cc1,–,–,52,–,–,–
COCCn1c(=NC(=O)c2cccs2)sc2cc(NC(C)=O)ccc21,–,–,–,–,–,–
O=c1cc(-c2ccc(O)cc2)oc2c(O)c(O)c(O)c(O)c12,–,69,–,–,–,–
O=S(=O)(NCCCCNS(=O)(=O)c1ccc(F)cc1)c1ccc(F)cc1,–,–,·,–,–,–
C#CCOCCOCCOCCNc1nc(N2CCN(C(=O)CCCCCCCCCCNC(=O)[C@H](CCCCN)n3cc(CCO)nn3)CC2)nc(N2CCN(C(=O)CCCCCCCCCCNC(=O)[C@H](CCCN=C(N)N)n3cc(C[C@@H](C)CC)nn3)CC2)n1,–,–,·,90,–,–
CCOC(=O)c1c(-n2c(C)cc(C=O)c2C)sc2c1CCCC2,–,–,–,–,–,–
Nc1nc(-c2cccs2)c(-c2cccs2)s1,–,–,–,–,–,–
O=c1cc(-c2ccc(O)cc2)oc2c1ccc1ccccc12,–,–,·,90,–,54
NC(=O)c1cc[n+](CC2=C(C(=O)O)N3C(=O)[C@@H](NC(=O)C(c4ccccc4)S(=O)(=O)[O-])[C@H]3SC2)cc1 (stereo partly drawn),98,85,–,82,97,–
COc1ccc2c3c(cccc13)OC2=O,–,–,–,–,–,–
CC1(C)Cc2nc3sc4c(=O)n(CC(=O)NCc5ccccc5)cnc4c3cc2CO1,–,–,–,43.2,–,–
CCSc1nc(O)cc(=O)[nH]1,–,–,–,–,–,–
O=C(Nc1ccc2oc(-c3ccccc3)nc2c1)c1ccc2c(c1)OCCO2,–,–,–,–,–,–
CC(C)c1ccccc1NC(=O)Nc1nnc([C@H]2C[C@H](O)[C@@H](CO)O2)s1,–,·,·,–,–,–
COc1ccc(N2CSC3=C(C#N)C(c4cccc(OC)c4OC)CC(=O)N3C2)cc1 (stereo not drawn),–,51.7,–,–,–,–
COc1ccccc1CNC(=O)C(C)n1nc(C)n2c(cc3occc32)c1=O (stereo not drawn),–,–,–,–,–,–
CCCCn1c(N)c(S(=O)(=O)c2ccc(C)cc2)c2nc3ccccc3nc21,–,–,–,39.4,–,–
COc1cc(-c2cc(=O)c3c(C)cc(O)cc3o2)cc(OC)c1OC,–,–,·,–,–,–
CCOC(=O)C1CCCN(C(=O)c2cc3ccccc3oc2=O)C1 (stereo not drawn),–,–,–,–,–,–
C#CCOCCOCCOCCNc1nc(N2CCN(C(=O)CCCCCCCCCCNC(=O)[C@H](CCCCN)n3cc(C)nn3)CC2)nc(N2CCN(C(=O)CCCCCCCCCCNC(=O)[C@@H]([C@H](C)CC)n3cc(CCCCCN)nn3)CC2)n1,–,·,·,51,–,–
SMILES,DNMT1 block,Scp1 inh,UBC9 SUMO inh,SUMO1 PPI mod,STEP inh,LMPTP inh
O=C1OC(Nc2ncccn2)c2ccccc21 (stereo not drawn),–,–,–,–,–,–
COc1ccc(NC(=O)CN(C)C(=O)c2cc3c(s2)CCC3)cc1,97,86,·,76,–,64
N#CC(C(=O)Nc1cccc(Cl)c1)=C1Nc2ccccc2N1,–,–,–,62.1,–,–
Cc1ccc(NC(=O)c2ccc(Br)o2)cc1S(=O)(=O)N(C)C,–,–,–,–,–,–
COc1ccc(Nc2nc(N3CCCC3)c3ccccc3n2)cc1,–,–,–,–,–,51
NS(=O)(=O)c1ccc(N=Nc2c[nH]c(=O)c(O)c2)cc1,–,70.2,?,–,–,–
COc1ccc(C2NCCc3c2[nH]c2ccccc32)cc1CN1CCc2cc(OC)c(OC)cc2C1C (stereo not drawn),–,–,–,–,–,52
COc1cc(/C=C2\SC(=S)N(NS(=O)(=O)c3ccccc3)C2=O)ccc1O,–,60.2,–,–,–,–
O=C(NCc1ccco1)Nc1ccc2snnc2c1,–,–,69.4,–,–,–
Cc1coc2c1C(=O)C(=O)c1c-2ccc2c(C)cccc12,95,–,–,–,–,–
CN(C)c1ccc(/C=C/c2ccc3ccccc3[n+]2C)cc1,–,66.0,–,–,–,–
CCOc1ccc(NC2=CC(=O)C(=O)c3ccccc32)cc1,–,56.7,·,–,–,–
CCOc1ccc(-c2cncc3nccn23)cc1,–,·,·,–,–,–
CN(CCCS(=O)(=O)[O-])c1ccc(/C=C/c2ccc3ccccc3[n+]2C)cc1,–,–,–,–,–,–
CN(C)c1ccc(-c2nc3ccccn3c2/N=C/c2ccc(Br)cc2)cc1,–,–,–,–,41.9,–
Cc1ccc2oc(Nc3nc(-c4ccccc4)cc(=O)[nH]3)nc2c1,·,96,–,·,·,·
COc1cc(CCCN2C(=O)C(=O)NC[C@@H]2C(C)O)cc(OC)c1OC (stereo partly drawn),–,–,–,–,–,–
Cc1ccc(S(=O)(=O)N2[C@@H](c3ccc(C(C)(C)C)cc3)C(C(=O)O)=CC[C@H]2c2ccc(Cl)c(Cl)c2)cc1,–,–,·,43,–,–
CCN(CC)C(=O)CC(c1ccccc1)c1ccco1 (stereo not drawn),–,–,–,–,–,–
O=C1Nc2ccccc2-n2nnnc2C1N1CCN(CCN2CCOCC2)CC1 (stereo not drawn),·,·,·,–,·,–
CS(=O)(=O)/C(C#N)=C/c1cccn1S(=O)(=O)c1cccc2ccccc12,–,·,·,–,–,–
CCC1CCCCN1CCCNC(=O)CN1C(=O)COc2ccc(S(=O)(=O)N3CCC(C)CC3)cc21 (stereo not drawn),–,–,–,40,–,–
O=C(O)c1cc(Cl)c(Cl)cc1C(=O)Nc1cccc2cccnc12,–,–,76,–,–,–
COc1ccccc1/C=C/C=N/NC(=O)c1ccccn1,–,–,–,–,–,–
C/C(=N\NC(=O)c1cc(-c2cccc([N+](=O)[O-])c2)n[nH]1)c1ccc(F)cc1,–,–,–,–,–,–
C/C(CC(=O)NCc1ccco1)=N\NC(=O)C(c1ccccc1)c1ccccc1,–,–,–,49.2,–,–
Cc1cc(C(=O)N/N=C/c2ccc(O)c(O)c2O)c(C)n1-c1ccccc1,–,–,–,–,–,55.9
